Measurements reported in ChEMBL document CHEMBL1124971, “Cyclization-activated prodrugs. Basic carbamates of 4-hydroxyanisole” (J Med Chem, 1990).
Each block holds one compound with its values, some of them ahead of it.

Tests used:
[1] = Half-life at 37 degree Celsius in aqueous solution at pH 7.4; type: ADME
Method in brief: (§1)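 Carbamate hydrochloride salt (about 0.5 mg) taken up in buffer pre-warmed to 37 °C, final about 1 mM, and held at 37 °C. Samples were injected straight onto C-18 reverse-phase HPLC at intervals, or quenched in 1 N HCl first. Carbamate and 4-methoxyphenol were read at 220 nm. Half-life is the time to 50% conversion, fitted by first-order kinetics. Each value is the mean of at least two separate runs.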

[2] = pKa of the compound; type: physicochemical
[3] = Half-life at 37 degree Centigrade, towards Murine plasma esterases at pH 7.4; type: ADME; settings: mouse
Method in brief: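 Carbamate HCl salt dissolved in dilute H3PO4, then added to fresh murine plasma with pH 7.4 phosphate buffer (plasma:buffer 1.6:0.40) at 37 °C, final 5×10^-4 M. pH held at 7.4 by pH-stat. Aliquots taken at intervals were quenched in 7% HClO4 and centrifuged, and the supernatant was analysed.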

[4] = Half-life at 37 degree Centigrade, in aqueous solution at pH 7.4; type: ADME; method in brief: as §1
[5] = Half-life at 37 degree Celsius in aqueous solution at pH 4.2; type: ADME; method in brief: as §1
[6] = Half-life at 37 degree Celsius in aqueous solution at pH 5.2; type: ADME; method in brief: as §1
[7] = Half-life at 37 degree Celsius in aqueous solution at pH 6.8; type: ADME; method in brief: as §1

Structure (SMILES): CCNCCN(CC)C(=O)Oc1ccc(OC)cc1.Cl
half-life [1]: 1.97 h

Structure (SMILES): COc1ccc(OC(=O)NCCCN)cc1.Cl
pKa [2]: 9.6
half-life [1]: 15.2 h

Structure (SMILES): CNCCN(C)C(=O)Oc1ccc(OC)cc1.Cl
half-life [3]: 0.933 h
half-life [4]: 0.605 h
half-life [5]: > 360 h
half-life [6]: 57.8 h
half-life [7]: 2.33 h

Structure (SMILES): COc1ccc(OC(=O)N(C)CCN(C)C)cc1.Cl
half-life [1]: 0.66 h

Structure (SMILES): CNCCCN(C)C(=O)Oc1ccc(OC)cc1.Cl
half-life [1]: 15.7 h

Structure (SMILES): CNCCNC(=O)Oc1ccc(OC)cc1.Cl
half-life [1]: 5.58 h

Structure (SMILES): COc1ccc(OC(=O)NCCN)cc1.Cl
pKa [2]: 8.65
half-life [1]: 12.1 h

half-life [1]: < 0.005 h
Structure (SMILES): CNCCOC(=O)Oc1ccc(OC)cc1.Cl

Structure (SMILES): COc1ccc(OC(=O)N(C)CCN)cc1.Cl
pKa [2]: 8.9
half-life [1]: 5.07 h
